Compound activity as filed in PubChem BioAssay.
Only some compounds are listed: those with a hit (about 4.8% of all), similar ones and a draw of the others.
WT yeast gro inh: growth inhibition of WT yeast, mitochondrial fusion screen; mitochondrial fusion phenotypic screen, WT strain; inhibition, % at 10 µM; 190,000 compounds, 2.1% hits; AID 1362; in the data active means inhibition above about 58%; tested in S. cerevisiae
Mot1-301 SUMO: SUMOylation pathway inhibition by Mot1-301 growth rescue | S. cerevisiae Mot1-301 growth rescue, ATP luminescence, 38.5C; percent above DMSO median, 100 means doubled | growth rescue, % at 18.8 µM | 320,000 compounds, 1% hits | AID 2716;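 active means every valid replicate shows activation above 250% relative to neutral control wells; inactive means the rest, any valid replicate at or below 250%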;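 further: OY570 slx delta 5 strain wells were the positive control but not used for scaling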
T cruzi inh: blocks replication of Trypanosoma cruzi; T. cruzi beta-gal in NIH3T3, luminescence, 90 h; inhibition, % (test concentration not listed); 300,000 compounds, 1.4% hits; AID 1885;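 active means mean inhibition across valid replicates above about 55%, limit read from the data; inconclusive means mean below that limit but half or more replicates reach it; inactive means mean below it, under half of replicates reach it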;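 further: signal also drops with host cell toxicity which is not excluded here; 0% = plate median of DMSO wells and 100% = zero luminescence signal; higher percent means less beta-gal luminescence so fewer parasites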
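System – NIH/3T3 host cells with β-galactosidase reporter T. cruzi · Doses – single 50 nL compound addition per well in DMSO · Reagent – 5000 T. cruzi trypomastigotes/well · Medium – Low-serum DMEM with 2% FBS · Timing – ≥90 h infection period, 3 h prior cell attachment · Evaluation – parasite load inhibition, % · Technique – GalScreen luminescence, 60 min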
CSC inhib: blocks cancer stem cells; cancer stem cell-like cells viability, luminescence; inhibition, % at 7.5 µM; 300,000 compounds, 1.1% hits; AID 2717; in the data active means inhibition above about 75%; inconclusive means no clear call, values can overlap the other calls; tested in HMLE shEcad cells
Beta apoptosis: beta cell apoptosis inhibition | INS-1E cytokine-induced death, ATP luminescence, 48 h; percent of positive-control rescue, neutral wells zero | protection from apoptosis, % (test concentration not listed) | 300,000 compounds, 0.8% hits;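 active means Every replicate reaches about 75%, or at least half do and their mean reaches it too, limit read from the data; inconclusive means At least half of replicates reach the limit but their mean does not; inactive means Under half of replicates reach the limit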;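 further: 0% = cytokine-treated negative control wells and 100% = positive control rescue; higher means more ATP so stronger rescue from cytokine killing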
Efflux pump inh: blocks antifungal efflux pumps in multiplex yeast assay. 330,000 compounds, 0.44% hits. AID 485275. inhibition, % at 10 µM. S. cerevisiae Candida pump triplex, Nile Red efflux;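 active means plate passing quality check with inhibition over a set limit, or well fluorescence over plate mean plus 4 SD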;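 further: Nile Red retained in pooled yeast measured as flow cytometry median fluorescence; 0% = buffer negative control and 100% = Enniatin B positive control; higher means more Nile Red kept so more efflux inhibition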
* marks the source's active call; other numbers are inactive results; ? = inconclusive; / = not tested or not shown.

SMILES | WT yeast gro inh | Mot1-301 SUMO | T cruzi inh | CSC inhib | Beta apoptosis | Efflux pump inh
COc1ccc(/C=C/c2cc(C(=O)O)c3ccccc3n2)cc1 | / | -12.3 | -5.5 | 4.4 | -9.2 | 0.4
CC(=O)Nc1ccc(S(=O)(=O)N(C)CC(=O)OC(C)C(=O)NC2CCCCC2)cc1 (stereo unspecified) | / | 1.0 | -2.3 | -4.6 | -2.9 | -0.2
C[C@@]12C(=O)Nc3ccc(Cl)cc3C(=O)N1[C@H]1c3ccccc3OC[C@@H]1[C@@H]2c1ccccc1 | / | 543.4* | / | -17.3 | -7.2 | -0.1
COc1ccc(NC(=O)CSc2ccc3ccccc3c2)cc1S(=O)(=O)N1CCCCC1 | 42.9 | 13.1 | -2.1 | 14.5 | -0.6 | -0.1
COc1ccc2cc(N=Cc3nc(-c4ccc(C)cc4)oc3O)cnc2c1 | -1.9 | 16.4 | -7.5 | 4.1 | -1.8 | 0.2
Cc1ccc(NC(=O)C2CCN(S(=O)(=O)c3ccc4c(c3)NC(=O)CO4)CC2)cc1 | / | -2.9 | 14.3 | 3.5 | -2.4 | 0.3
O=C(CCN1CCOCC1)c1ccc(Cl)cc1 | -14.5 | 1.9 | 75.4* | 10.5 | -4.1 | 0.1
COc1ccc(C2/C=C\CN(C(=O)Nc3ccc(C(F)(F)F)cc3)CC(=O)N2Cc2ccc(F)cc2)cc1 (stereo unspecified) | / | 484.0 | 34.0 | -5.5 | 80.6* | 0.1
COc1ccc(NC(=O)c2oc3ccccc3c2NC(=O)COc2ccccc2OC)c(OC)c1 | 64.2* | -24.6 | -1.1 | 7.5 | 9.5 | -0.3
CN(C)CCCN(C(=O)c1ccco1)c1nc2cc3c(cc2s1)OCO3 | / | 2.4 | 56.7* | -1.2 | / | 0.1
CN(C)S(=O)(=O)c1cccc(-n2sc3ccccc3c2=O)c1 | 66.7* | -5.3 | / | 10.8 | 2.1 | 135.7*
Cc1cc(=O)oc2cc(OCC3CC(c4ccc(Cl)cc4)=NO3)ccc12 (stereo unspecified) | 64.7* | 6.0 | 36.4 | 37.2 | 6.8 | 0.0
CCN(Cc1ccccc1)C(=O)c1[nH]c2ccc(OC)cc2c1C | / | / | 15.8 | / | / | /
COc1ccc(N2CC(O)(c3ccc(OC(F)F)cc3)[N+]3=C2CCCC3)cc1 (stereo unspecified) | -2.3 | 3.6 | 19.1 | 22.6 | -1.8 | -0.1
COCCCN1C(=O)N(c2ccc(F)cc2)C(=O)C1CC(=O)Nc1ccc(OC)cc1 (stereo unspecified) | / | 0.1 | -11.9 | -3.8 | / | -0.3
CCC(OC(=O)c1cc2sccc2n1C)C(=O)NCc1ccco1 (stereo unspecified) | 74.9* | 49.3 | 14.8 | -4.9 | -19.1 | 0.0
Cc1ccc(C(=O)Nc2c[nH]c(=O)[nH]c2=O)cc1 | / | -14.6 | 7.7 | 2.1 | -8.3 | 0.2
CCOC(=O)c1oc2cccc(OCC(O)CNC(C)C)c2c1C (stereo unspecified) | 69.3* | 0.2 | 23.4 | -8.7 | 3.0 | 0.0
CC(C)c1ccc(NC(=O)c2sccc2-n2cccc2)cc1 | 67.2* | 103.5 | 34.4 | 32.8 | 0.5 | 0.0
O=C(CSc1ncn[nH]1)N1CCOCC1 | -9.9 | 10.5 | -5.5 | 6.4 | -1.3 | 0.1
COc1cnc(-c2ccccn2)nc1NC(C)C | 4.0 | 15.6 | 76.9* | -2.2 | 67.7 | 0.0
Fc1ccc(COc2ccccc2CNCc2ccncc2)cc1 | -8.4 | 15.0 | 56.4* | -8.9 | 2.0 | -0.2
O=C(COc1ccc2cc(Br)ccc2c1)N1CCOCC1 | / | -15.0 | / | -14.9 | -4.0 | -0.1
O=C(CSc1nnc(-c2ccncc2)n1Cc1ccco1)Nc1cccc(O)c1 | -14.1 | 2.5 | -14.1 | -5.9 | -3.5 | 0.3
COc1ccc(CN(CC(=O)NCC2CCCO2)C(=O)CNS(=O)(=O)c2ccc(C)cc2)cc1 (stereo unspecified) | 4.6 | 18.3 | 4.4 | -7.2 | -7.4 | 0.5
SMILES | WT yeast gro inh | Mot1-301 SUMO | T cruzi inh | CSC inhib | Beta apoptosis | Efflux pump inh
CCOc1ccccc1N(C(=O)c1snc(C(N)=O)c1N)C(C(=O)NC1CCCC1)c1cccs1 (stereo unspecified) | / | 41.1 | 38.9 | 3.4 | 3.4 | -0.2
COc1ccc(CC(=O)NCC2CCCN(Cc3cc(OC)cc(OC)c3)C2)cc1 (stereo unspecified) | / | 21.2 | 57.7* | -7.5 | / | 0.1
COc1ccc(C(=O)NC(=S)N(C)C2CCCCC2)cc1 | / | 18.2 | / | -19.2 | -2.1 | 0.0
Cc1[nH]c(=O)[nH]c(=O)c1/C=C/C(=O)O | / | 853.2* | -18.1 | -3.6 | -0.5 | -0.1
COc1ccc(CCN(Cc2cccs2)S(=O)(=O)c2ccc(-n3cnnn3)c(OC)c2)cc1OC | -8.1 | 8.8 | 33.4 | -2.3 | 2.6 | -0.1
CCCSc1nnc(Sc2nnnn2-c2ccccc2)s1 | 6.6 | -18.9 | 54.8* | 52.8 | / | -0.1
COc1ccc(NC(=O)COC(=O)Cc2ccccc2[N+](=O)[O-])cc1OC | -19.6 | 25.3 | -3.1 | -8.3 | -2.1 | -0.1
CCC(C(=O)OCC(=O)Nc1cc(Cl)cc(Cl)c1)c1ccccc1 (stereo unspecified) | 79.3* | -1.9 | 49.1 | 8.9 | 8.0 | 0.1
COc1ccc(C(=O)c2ccc([N+](=O)[O-])cc2)cc1S(=O)(=O)N1CCC(C(=O)O)CC1 | / | 64.8 | -2.9 | -28.8 | -2.5 | 0.1
CC(=O)NC(c1ccc(C)cc1)c1cc(Cl)c2cccnc2c1O (stereo unspecified) | / | -3.1 | 62.4* | 18.3 | 6.1 | 0.0
CC1(C)N=C(N)N=C(N)N1c1ccc(OCCCOc2ccccc2)c(Cl)c1 | / | -13.1 | 50.8 | 84.6* | 102.9* | -0.1
c1ccc(CNc2nc(-c3ccccn3)nc3ccccc23)cc1 | / | -19.2 | 19.2 | 50.1 | 105.8* | -0.1
CC(C)(C)OC(=O)C[C@@H]1C/C=C\C[C@@H](CC(=O)NCCO)C(=O)NC[C@@H](c2ccccc2)OC1=O | / | -11.4 | / | -16.3 | -2.4 | 0.0
COc1ccc(-n2cc(-c3ccc(OC(F)F)cc3)[n+]3c2CCCCC3)cc1 | 22.8 | -11.6 | 59.4* | -9.4 | 102.6* | -0.1
O=C(NCc1ccc2c(c1)OCO2)c1nc(S(=O)(=O)Cc2ccccc2F)ncc1Cl | / | 3.3 | -0.9 | ? | 7.1 | 0.0
O=C(Nc1ccncc1)c1cc(S(=O)(=O)N2CCCC2)ccc1Cl | / | -5.5 | / | -9.7 | -8.8 | 0.0
CCOC(=O)N1CCN(C(=O)Cn2ncc3c2-c2ccccc2OC3)CC1 | 13.5 | 356.8* | -4.3 | 0.3 | 2.7 | 0.4
CCN(CC)CCN(C(=O)C1=COCCO1)c1nc2ccc(C)cc2s1 | / | 30.1 | 58.9* | 2.0 | -5.4 | 0.0
CCN(CCNC(=O)C1CCCN(Cc2nc(-c3ccc(OC)cc3)oc2C)C1)c1ccccc1 (stereo unspecified) | 20.5 | 41.4 | 62.4* | 2.5 | -0.4 | 0.0
O=C(COc1ccc2ccccc2c1)NNC(=O)Cc1ccccc1 | 3.0 | -3.0 | -1.0 | 3.8 | -2.6 | -0.1
O=C(Cc1ccc(Cl)cc1)Nc1ccc2oc(=O)ccc2c1 | / | -4.3 | 1.4 | -4.0 | 6.9 | 0.1
CCc1nc(N2CCN(Cc3ccc4c(c3)OCO4)CC2)c2oc3ccccc3c2n1 | -23.8 | 24.5 | 8.7 | 81.0* | -5.3 | 0.1
CCc1ccc(CN2CCCC(CNC(=O)c3cc(OC)cc(OC)c3)C2)cc1 (stereo unspecified) | / | -22.5 | 44.9 | -0.3 | / | 0.1
